Measured values: ChEMBL document CHEMBL2157880, “Synthesis, antimycobacterial and antibacterial activity of ciprofloxacin derivatives containing a N-substituted benzyl moiety” (2012)
Values after ≈ are worked out from the molar mass of the structure shown.

How the values were obtained:
Format in all cases: functional
[1] = tested on: Staphylococcus epidermidis; assay: Antibacterial activity against methicillin-resistant Staphylococcus epidermidis 10-10 after 18 to 24 hrs by NCCLS method
How it was run: (§1)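 Incubated at 35 °C for 18–24 h under NCCLS (M100-S11) standards. MIC was read as the lowest concentration giving complete inhibition of visible bacterial growth.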

Klebsiella pneumoniae [2] = assay: Antibacterial activity against extended spectrum beta-lactamases producing Klebsiella pneumoniae 10-2 after 18 to 24 hrs by NCCLS method
How it was run: (§2)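 Standard NCCLS (M100-S11) MIC testing against Gram-positive and Gram-negative strains. Plates were incubated at 35 °C for 18–24 h. The MIC was read as the lowest concentration giving complete inhibition of visible bacterial growth.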

Staphylococcus aureus [3] = assay: Antibacterial activity against methicillin-resistant Staphylococcus aureus 10-15 after 18 to 24 hrs by NCCLS method; how it was run: as §1
Escherichia coli [4] = assay: Antibacterial activity against Escherichia coli 10-2 after 18 to 24 hrs by NCCLS method; how it was run: as §2
Staphylococcus aureus [5] = assay: Antibacterial activity against methicillin-sensitive Staphylococcus aureus 10-14 after 18 to 24 hrs by NCCLS method; how it was run: as §2
Staphylococcus aureus [6] = assay: Antibacterial activity against methicillin-sensitive Staphylococcus aureus 10-13 after 18 to 24 hrs by NCCLS method; how it was run: as §2
Escherichia coli [7] = assay: Antibacterial activity against Escherichia coli 10-3 after 18 to 24 hrs by NCCLS method; how it was run: as §2
[8] = tested on: Staphylococcus epidermidis; assay: Antibacterial activity against methicillin-sensitive Staphylococcus epidermidis 10-11 after 18 to 24 hrs by NCCLS method; how it was run: as §2
Pseudomonas aeruginosa [9] = assay: Antibacterial activity against Pseudomonas aeruginosa 10-12 after 18 to 24 hrs by NCCLS method; how it was run: as §2
Staphylococcus aureus [10] = assay: Antibacterial activity against methicillin-resistant Staphylococcus aureus 10-13 after 18 to 24 hrs by NCCLS method; how it was run: as §1
Enterococcus faecium [11] = assay: Antibacterial activity against Enterococcus faecium 10-6 after 18 to 24 hrs by NCCLS method; how it was run: as §2
Escherichia coli [12] = assay: Antibacterial activity against extended spectrum beta-lactamases producing Escherichia coli 10-4 after 18 to 24 hrs by NCCLS method; how it was run: as §2
Pseudomonas aeruginosa [13] = assay: Antibacterial activity against Pseudomonas aeruginosa 10-9 after 18 to 24 hrs by NCCLS method; how it was run: as §2
Streptococcus pneumoniae [14] = assay: Antibacterial activity against Streptococcus pneumoniae 10-6 after 18 to 24 hrs by NCCLS method; how it was run: as §2
Staphylococcus aureus [15] = assay: Antibacterial activity against methicillin-resistant Staphylococcus aureus 10-11 after 18 to 24 hrs by NCCLS method; how it was run: as §1
Streptococcus pneumoniae [16] = assay: Antibacterial activity against Streptococcus pneumoniae 10-1 after 18 to 24 hrs by NCCLS method; how it was run: as §2
Escherichia coli [17] = assay: Antibacterial activity against extended spectrum beta-lactamases producing Escherichia coli 10-2 after 18 to 24 hrs by NCCLS method; how it was run: as §2
Escherichia coli [18] = assay: Antibacterial activity against extended spectrum beta-lactamases producing Escherichia coli 10-3 after 18 to 24 hrs by NCCLS method; how it was run: as §2
Klebsiella pneumoniae [19] = assay: Antibacterial activity against Klebsiella pneumoniae 10-4 after 18 to 24 hrs by NCCLS method; how it was run: as §2
[20] = tested on: Staphylococcus epidermidis; assay: Antibacterial activity against methicillin-resistant Staphylococcus epidermidis 10-13 after 18 to 24 hrs by NCCLS method; how it was run: as §1
Staphylococcus aureus [21] = assay: Antibacterial activity against Staphylococcus aureus ATCC 2592 after 18 to 24 hrs by NCCLS method; how it was run: as §2
Pseudomonas aeruginosa [22] = assay: Antibacterial activity against Pseudomonas aeruginosa 10-5 after 18 to 24 hrs by NCCLS method; how it was run: as §2
Klebsiella pneumoniae [23] = assay: Antibacterial activity against extended spectrum beta-lactamases producing Klebsiella pneumoniae 10-3 after 18 to 24 hrs by NCCLS method; how it was run: as §2
Pseudomonas aeruginosa [24] = assay: Antibacterial activity against Pseudomonas aeruginosa 10-18 after 18 to 24 hrs by NCCLS method; how it was run: as §2
Staphylococcus aureus [25] = assay: Antibacterial activity against methicillin-sensitive Staphylococcus aureus 10-11 after 18 to 24 hrs by NCCLS method; how it was run: as §2
Escherichia coli [26] = assay: Antibacterial activity against Escherichia coli ATCC 25922 after 18 to 24 hrs by NCCLS method; how it was run: as §2
[27] = tested on: Staphylococcus epidermidis; assay: Antibacterial activity against methicillin-sensitive Staphylococcus epidermidis 10-15 after 18 to 24 hrs by NCCLS method; how it was run: as §1
Klebsiella pneumoniae [28] = assay: Antibacterial activity against extended spectrum beta-lactamases producing Klebsiella pneumoniae 10-1 after 18 to 24 hrs by NCCLS method; how it was run: as §2
Pseudomonas aeruginosa [29] = assay: Antibacterial activity against Pseudomonas aeruginosa 10-15 after 18 to 24 hrs by NCCLS method; how it was run: as §2
Enterococcus faecalis [30] = assay: Antibacterial activity against Enterococcus faecalis 10-7 after 18 to 24 hrs by NCCLS method; how it was run: as §2
Klebsiella pneumoniae [31] = assay: Antibacterial activity against Klebsiella pneumoniae 10-3 after 18 to 24 hrs by NCCLS method; how it was run: as §2
Enterococcus faecium [32] = assay: Antibacterial activity against Enterococcus faecium 10-9 after 18 to 24 hrs by NCCLS method; how it was run: as §2
Klebsiella pneumoniae [33] = assay: Antibacterial activity against Klebsiella pneumoniae 10-2 after 18 to 24 hrs by NCCLS method; how it was run: as §2
Enterococcus faecalis [34] = assay: Antibacterial activity against Enterococcus faecalis 10-5 after 18 to 24 hrs by NCCLS method; how it was run: as §2
[35] = tested on: Mycobacterium tuberculosis; assay: Antimycobacterial activity against Mycobacterium tuberculosis H37Rv ATCC 27294 by microplate alamar blue assay
How it was run: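 Microplate Alamar Blue fluorescence assay on strain H37Rv ATCC 27294. MIC was the lowest concentration cutting fluorescence by ≥90% against the mean of replicate bacterium-only controls.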

Enterococcus faecalis [36] = assay: Antibacterial activity against Enterococcus faecalis 10-6 after 18 to 24 hrs by NCCLS method; how it was run: as §2
Pseudomonas aeruginosa [37] = assay: Antibacterial activity against Pseudomonas aeruginosa 10-20 after 18 to 24 hrs by NCCLS method; how it was run: as §2
Escherichia coli [38] = assay: Antibacterial activity against Escherichia coli 10-1 after 18 to 24 hrs by NCCLS method; how it was run: as §2

SMILES: COc1ccc(CN2CCN(c3cc4c(cc3F)c(=O)c(C(=O)O)cn4C3CC3)CC2)c(Cl)c1OC
- MIC [1]: 32 µg/mL (≈ 62 µM)
- MIC (Klebsiella pneumoniae [2]): > 128 µg/mL
- MIC (Staphylococcus aureus [3]): 64 µg/mL (≈ 124 µM)
- MIC (Escherichia coli [4]): 32 µg/mL (≈ 62 µM)
- MIC (Staphylococcus aureus [5]): 0.5 µg/mL (≈ 0.969 µM)
- MIC (Staphylococcus aureus [6]): 0.5 µg/mL (≈ 0.969 µM)
- MIC (Escherichia coli [7]): > 128 µg/mL
- MIC [8]: 1 µg/mL (≈ 1.94 µM)
- MIC (Pseudomonas aeruginosa [9]): 64 µg/mL (≈ 124 µM)
- MIC (Staphylococcus aureus [10]): 128 µg/mL (≈ 248 µM)
- MIC (Enterococcus faecium [11]): 4 µg/mL (≈ 7.75 µM)
- MIC (Escherichia coli [12]): > 128 µg/mL
- MIC (Pseudomonas aeruginosa [13]): 128 µg/mL (≈ 248 µM)
- MIC (Streptococcus pneumoniae [14]): 64 µg/mL (≈ 124 µM)
- MIC (Staphylococcus aureus [15]): 64 µg/mL (≈ 124 µM)
- MIC (Streptococcus pneumoniae [16]): 2 µg/mL (≈ 3.88 µM)
- MIC (Escherichia coli [17]): > 128 µg/mL
- MIC (Escherichia coli [18]): > 128 µg/mL
- MIC (Klebsiella pneumoniae [19]): > 128 µg/mL
- MIC [20]: 32 µg/mL (≈ 62 µM)
- MIC (Staphylococcus aureus [21]): 0.06 µg/mL (≈ 0.116 µM)
- MIC (Pseudomonas aeruginosa [22]): 64 µg/mL (≈ 124 µM)
- MIC (Klebsiella pneumoniae [23]): > 128 µg/mL
- MIC (Pseudomonas aeruginosa [24]): 128 µg/mL (≈ 248 µM)
- MIC (Staphylococcus aureus [25]): 0.5 µg/mL (≈ 0.969 µM)
- MIC (Escherichia coli [26]): 1 µg/mL (≈ 1.94 µM)
- MIC [27]: 32 µg/mL (≈ 62 µM)
- MIC (Klebsiella pneumoniae [28]): > 128 µg/mL
- MIC (Pseudomonas aeruginosa [29]): 64 µg/mL (≈ 124 µM)
- MIC (Enterococcus faecalis [30]): 32 µg/mL (≈ 62 µM)
- MIC (Klebsiella pneumoniae [31]): 32 µg/mL (≈ 62 µM)
- MIC (Enterococcus faecium [32]): 32 µg/mL (≈ 62 µM)
- MIC (Klebsiella pneumoniae [33]): > 128 µg/mL
- MIC (Enterococcus faecalis [34]): 8 µg/mL (≈ 15.5 µM)
- MIC [35]: 2 µg/mL (≈ 3.88 µM)
- MIC (Enterococcus faecalis [36]): 64 µg/mL (≈ 124 µM)
- MIC (Pseudomonas aeruginosa [37]): 64 µg/mL (≈ 124 µM)
- MIC (Escherichia coli [38]): > 128 µg/mL
